# Measured values from different studies.
# Each line is one published result; the experiments were not run side by side. pEC50, pIC50, pKd, pKi: −log10 of the molar value.
# DRD4: D(4) dopamine receptor (DRD4, Homo sapiens, UniProt P21917)
# ABHD6: Monoacylglycerol lipase ABHD6 (ABHD6, Homo sapiens, UniProt Q9BV23)
# VASP: Vasodilator-stimulated phosphoprotein (VASP, Homo sapiens, UniProt P50552)
Compound,target,assay,conditions,quantity,value
C[C@H](N)Cn1ncc2ccc3c(c21)CCCO3,"D(4) dopamine receptor (DRD4, Homo sapiens, UniProt P21917, del265-296)","ligand displacement, radioligand",,pIC50,< 4.00
OC(c1ccc(F)cc1)C(F)(F)CCN1CCC(O)(c2ccc(Cl)cc2)CC1 (racemic),DRD4,"cell-free assay, radioligand",,pKi,7.29
CN(C(=O)Oc1nsnc1N1CCCCC1)c1cccc([N+](=O)[O-])c1,ABHD6,"enzyme activity, inhibitor, fluorescence",lysate,pIC50,5.92
CC(=O)N[C@@H](Cc1ccccc1Cl)C(=O)N1CCC[C@H]1C(=O)N1CCC[C@H]1C(=O)N1CCC[C@H]1C(=O)N1CCC[C@H]1C(=O)O,VASP,"binding, fluorescence",,pKd,4.89
COc1ccc(N(C)C(=O)Oc2nsnc2N2CCCCC2)cc1,ABHD6,"enzyme activity, inhibitor, fluorescence",lysate,pIC50,6.58
CC(=O)N[C@@H](CO)C(=O)N[C@@H](Cc1ccccc1)C(=O)N[C@@H](CCC(=O)O)C(=O)N[C@@H](Cc1ccccc1)C(=O)N1CCC[C@H]1C(=O)N1CCC[C@H]1C(=O)N1CCC[C@H]1C(=O)N1CCC[C@H]1C(=O)N[C@H](C(=O)N[C@@H](CCC(=O)O)C(=O)N[C@@H](CC(=O)O)C(=O)N[C@@H](CCC(=O)O)C(=O)N[C@@H](CC(C)C)C(N)=O)[C@@H](C)O,VASP,"binding, fluorescence",,pKd,4.72
CCCCOc1ccc(C(=O)CCN2CCCCC2)cc1,DRD4,"ligand displacement, radioligand",,pIC50,5.39
O=C(COc1ccc2cc(C(=O)Nc3ccccc3)ccc2c1)NCc1ccc(OP(=O)(O)O)c(OP(=O)(O)O)c1,"Signal transducer and activator of transcription 6, SH2 (Homo sapiens, UniProt P42226)","ligand displacement, FP",,pKi,5.46
CN(C(=O)Oc1nsnc1N1CCCCC1)C1CCCCCC1,ABHD6,"enzyme activity, inhibitor, fluorescence",lysate,pIC50,7.37
COc1cc(C(=O)N2CC[C@@H](O)[C@@H](N)C2)cc2nc(-c3cc4ccccc4n3CC3CC3)n(C)c12,"Nuclear receptor subfamily 1 group I member 2 (NR1I2, Homo sapiens, UniProt O75469)","reporter gene, agonist, luciferase",,pEC50,< 4.30
CN(C(=O)Oc1nsnc1N1CCCCC1)C1CCCCCCC1,ABHD6,"enzyme activity, inhibitor, fluorescence",lysate,pIC50,7.14
CN(Cc1ccc(NC(=O)C2=Cc3cc(-c4ccc(OCCCF)cc4)ccc3CCC2)cc1)C1CCOCC1,"5-hydroxytryptamine receptor 5A (HTR5A, Homo sapiens, UniProt P47898)","ligand displacement, radioligand",,pKi,5.30
